# Results: ChEMBL document CHEMBL1155584, “Bioactive compounds from Psorothamnus junceus” (J Nat Prod, 2000)
# Assays:
# Type in all cases: functional
# A549 = experiment: Cytotoxicity against human A549 cells by MTT assay
# In short: (§1)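 Human tumour lines (A-549 lung carcinoma, MCF-7 breast carcinoma, HT-29 colon adenocarcinoma, SK-MEL-5 melanoma from an axillary node metastasis, Malme-3M melanoma from a lung metastasis) tested with a standard MTT protocol. Adriamycin served as the positive control. Results are reported as GI50.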
# Malme-3M = experiment: Cytotoxicity against human MALME-3M cells by MTT assay; in short: as §1
# HT-29 = experiment: Cytotoxicity against human HT29 cells by MTT assay; in short: as §1
# SK-MEL-5 = experiment: Cytotoxicity against human SK-MEL-5 cells by MTT assay; in short: as §1
# MCF7 = experiment: Cytotoxicity against human MCF7 cells by MTT assay; in short: as §1
SMILES,GI50 (A549) [µg/mL],GI50 (Malme-3M) [µg/mL],GI50 (HT-29) [µg/mL],GI50 (SK-MEL-5) [µg/mL],GI50 (MCF7) [µg/mL]
COC1=C(C)C(=O)C(C)(C)C(=O)/C1=C1\C=Cc2ccccc2O1 [DALRUBONE],0.2,2,0.02,0.4,1
CC(=O)C1=c2oc3c(c2Oc2ccccc21)C(=O)C(C)(C)C(=O)C=3C [PSOROTHAMNONE A],40,60,50,20,60
CC1=c2oc3c(c2C(=O)C(C)(C)C1=O)Oc1ccccc1C=3 [PSOROTHAMNONE B],30,40,30,40,40
CC1(C)C(=O)C(=C2C=Cc3ccccc3O2)C(=O)C(C)(C)C1=O [EMORYDONE],3,1,4,3,3
COc1cccc2c1C(=O)c1c(O)c3c(c(O)c1C2=O)C[C@@](O)(C(=O)CO)C[C@@H]3O[C@H]1C[C@H](N)[C@H](O)[C@H](C)O1 [DOXORUBICIN],0.04,0.1,0.06,0.03,0.2
